Measured values as given in ChEMBL document CHEMBL5108069, “Selective C9orf72 G-Quadruplex-Binding Small Molecules Ameliorate Pathological Signatures of ALS/FTD Models” (J Med Chem, 2022).
pKd: −log10 of the molar value. Calls of active or inactive are those of the source. The rule behind the calls is not given here.

How the values were obtained:
Quadruplex DNA [1] = experiment: Binding affinity to C9orf72 (G4C2)2 G4 quadruplex RNA (unknown origin) assessed as change in chemical shift by one-dimensional 1H-NMR analysis; type: nucleic-acid assay
Method in brief: (§1)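 Oligos (100 μM) annealed at 95 °C for 15 min, cooled slowly overnight in 70 mM KCl, 20 mM potassium phosphate, pH 7.0. NMR samples held 0.1 mM DNA or RNA. Compounds from ~50 mM DMSO-d6 stocks, titrated at G4:compound ratios 1:1 to 1:10 (RNA 1:3, 1:5, 1:10). Imino-region 1D 1H spectra at 25 °C; further spectra at pH 6 and 7, at 25, 35 and 45 °C.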

Quadruplex DNA [2] = experiment: Binding affinity to C9orf72 (G4C2)4 G4 quadruplex DNA (unknown origin) assessed as change in chemical shift by one-dimensional 1H-NMR analysis; type: nucleic-acid assay; method in brief: as §1
Quadruplex DNA [3] = experiment: Binding affinity to C9orf72 (G4C2)2 G4 quadruplex DNA (unknown origin) assessed as change in chemical shift by one-dimensional 1H-NMR analysis; type: nucleic-acid assay
Method in brief: (§2)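 Oligonucleotide annealed at 100 μM by heating to 95 °C for 15 min, then cooled slowly to room temperature overnight in 70 mM KCl, 20 mM potassium phosphate, pH 7.0. NMR samples held 0.1 mM G4 in the same buffer. Compound stocks were about 50 mM in DMSO-d6. Titrated into G4; imino-region 1D 1H spectra recorded at 25 °C and compared with G4-only and DMSO control spectra.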

Quadruplex DNA [4] = experiment: Binding affinity to human telomeric htel21-T18 (d[(GGGTTA)2GGGTTTGGG]) G4 quadruplex DNA assessed as change in chemical shift by one-dimensional 1H-NMR analysis; type: nucleic-acid assay; method in brief: as §2
[5] = Permeability of compound in PBS buffer at 500 uM incubated for 18 hrs by PAMPA assay; type: ADME
Method in brief: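 PAMPA: donor membrane coated with 4% lecithin in dodecane. 500 μM compound added to duplicate donor wells over PBS acceptor wells, incubated 18 h at 37 °C. Acceptor solution scanned 200–500 nm to find peak absorbance, referenced to equilibrium standards and a DMSO/PBS blank. n = 5.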

Quadruplex DNA [6] = experiment: Binding affinity to C9orf72 (G4C2)4 G4 quadruplex DNA (unknown origin) assessed as change in chemical shift at pH 7 in 25 to 45 degree C by one-dimensional 1H-NMR analysis; type: nucleic-acid assay; method in brief: as §1
Quadruplex DNA [7] = experiment: Binding affinity to C9orf72 (G4C2)4 G4 quadruplex DNA (unknown origin) assessed as change in chemical shift at pH 6 in 25 to 45 degree C by one-dimensional 1H-NMR analysis; type: nucleic-acid assay; method in brief: as §1
Quadruplex DNA [8] = experiment: Binding affinity to 3'-FAM labeled C9orf72 (G4C2)4 G4 quadruplex DNA (unknown origin) assessed as decrease in fluorescence intensity by fluorescence intensity assay; type: nucleic-acid assay
Method in brief: (§3)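 3'-FAM-labelled DNA (G4C2)4 G4 or RNA (G4C2)2 G4 annealed at 98 °C for 10 min in 10 mM K+ buffer (8 mM KCl, 2 mM KH2PO4, pH 6.8), 1 μM final, slowly cooled. Compound titrated 0.1–10 mM in same buffer at room temperature. Fluorescence read at ex/em 470/520 nm. KD from nonlinear one-site specific binding fit with Hill slope.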

Quadruplex DNA [9] = experiment: Binding affinity to C9orf72 (G4C2)4 G4 quadruplex DNA (unknown origin) assessed as compound-DNA complex formation at pH 6 in 25 degree C by circular dichroism spectroscopy; type: nucleic-acid assay
Method in brief: (§4)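 G4 at 15 μM mixed with compound at 1:10 molar ratio, pH 6 or pH 7. CD spectra recorded at 25 °C in a 1 mm quartz cuvette as the mean of three scans, buffer subtracted.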

Quadruplex DNA [10] = experiment: Binding affinity to C9orf72 (G4C2)4 G4 quadruplex DNA (unknown origin) assessed as compound-DNA complex formation at pH 7 in 25 degree C by circular dichroism spectroscopy; type: nucleic-acid assay; method in brief: as §4
Quadruplex DNA [11] = experiment: Binding affinity to C9orf72 (G4C2)2 G4 quadruplex RNA (unknown origin) assessed as compound-DNA complex formation at pH 6 in 25 degree C by circular dichroism spectroscopy; type: nucleic-acid assay; method in brief: as §4
Quadruplex DNA [12] = experiment: Binding affinity to C9orf72 (G4C2)2 G4 quadruplex RNA (unknown origin) assessed as compound-DNA complex formation at pH 7 in 25 degree C by circular dichroism spectroscopy; type: nucleic-acid assay; method in brief: as §4
Quadruplex DNA [13] = experiment: Stabilization of C9orf72 (G4C2)4 G4 quadruplex DNA (unknown origin) assessed as thermal stability by measuring melting temperature at pH 7 by circular dichroism spectroscopy; type: nucleic-acid assay
Method in brief: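 G4 at 15 μM with compound at 1:10 molar ratio, pH 7. CD signal followed from 25 to 95 °C at 1 °C/min at one wavelength (290 nm for DNA G4). Absorbance normalised as (Abst − min)/(max − min), then fitted to a Boltzmann sigmoid.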

HEK-293T [14] = experiment: Cytotoxicity in human HEK293T cells assessed as reduction in cell viability upto 0.1 ug/ml incubated for 24 hrs by MTT assay; type: toxicity, cell-based; conditions: dose < 0.1 µg/ml
Method in brief: (§5)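 HEK293T cells seeded at 5 × 10^3 per well, grown 24 h in DMEM with 10% FBS. Compounds in DMSO added at 0.1, 1 and 10 μg/mL for 24 h. MTT (5 mg/mL stock) added for 4 h at 37 °C, formazan dissolved in DMSO, absorbance read at 570 nm. n = 4 culture batches.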

Erythrocyte [15] = experiment: Hemolytic activity in rabbit RBC assessed as hemolysis at 250 to 1000 ug/ml incubated for 1 hr by microtiter plate method; type: toxicity, cell-based, Oryctolagus cuniculus; conditions: DDE = dose-dependent effect, dose 250-1000 µg/ml
Method in brief: (§6)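 Fresh rabbit red cells washed in PBS and used as a 2% suspension. Compounds diluted in PBS to final 250, 500 and 1000 μg/mL, mixed with an equal volume of cells, incubated 1 h at 37 °C. After centrifugation, supernatant absorbance read at 570 nm. Controls: 10% Triton X-100 (positive), 1% DMSO in PBS (negative). n = 3 preparations.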

HT-22 = experiment: Neuroprotective activity in retinoic acid and cAMP differentiated mouse HT-22 cells assessed as decrease in glutamate induced cellular ROS level incubated for 1 hrs by DCFH-DA based […]; type: functional, cell-based; conditions: DDE = dose-dependent effect
Method in brief: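 HT22 cells differentiated for 48 h with 10 μM retinoic acid and 500 μM cAMP in DMEM with 0.5% FBS. 5 mM L-glutamate given for 24 h, then 10 μM DCFH-DA loaded for 30 min at 37 °C and washed off. Compounds at 2 μg/mL added for 1 h; Rosup served as positive control. DCF read at 488/525 nm on a plate reader. n = 18–42 wells from three batches.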

HEK-293T [16] = experiment: Cytotoxicity in human HEK293T cells assessed as reduction in cell viability upto 10 ug/ml incubated for 24 hrs by MTT assay; type: toxicity, cell-based; conditions: dose < 10 µg/ml; method in brief: as §5
Erythrocyte [17] = experiment: Hemolytic activity in rabbit RBC assessed as hemolysis at 1000 ug/ml incubated for 1 hr by microtiter plate method; type: toxicity, cell-based, Oryctolagus cuniculus; conditions: dose 1000 µg/ml; method in brief: as §6
N2a [18] = experiment: Neuroprotective activity in mouse Neuro2a cells transfected DNA (G4C2)29 C9orf 72 ALS/FTD cell model assessed as reduction in G4C2 RNA foci at 1 ug/ml incubated for 2 days by DAPI staining based immunofluorescence analysis; type: functional; conditions: dose 1.0 µg/ml, time 2.0 day
Method in brief: (§7)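 Neuro2a cells on coverslips transfected with a pHR-Tre3G-29xGGGGCC-12xMS2 plasmid, then treated with compound at 1 μg/mL for 2 days. Fixed in 4% PFA and permeabilised. Hybridised 3 h at 46 °C with Cy3-labelled G4C2-target and Cy5-labelled CAGG probes, co-stained for hnRNP H, DAPI counterstain. Foci per cell counted by confocal microscopy; n = 17–25 coverslips from three batches.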

N2a [19] = experiment: Neuroprotective activity in mouse Neuro2a cells transfected DNA (G4C2)29 C9orf 72 ALS/FTD cell model assessed as CAGG RNA foci abundance at 1 ug/ml incubated for 2 days by DAPI staining based immunofluorescence analysis; type: functional; conditions: dose 1.0 µg/ml, time 2.0 day; method in brief: as §7
Drosophila [20] = experiment: Inhibition of eye degeneration in GMR-GAL4-(G4C2)29 Drosophila expressing (G4C2)29 in eyes C9orf72 ALS/FTD model assessed as smoothening of eyes at 100 uM, po incubated 7 day by stereomicroscopy; type: functional, organism-based
Method in brief: (§8)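 Parent flies crossed on solid food containing compound at 100 μM, DMSO vehicle. F1 larvae fed continuously until eclosion, then moved to compound-free food. Eyes of day-7 adults imaged by CCD camera on a stereomicroscope, with SEM of heads. Affected and total eye area measured to give degeneration ratio. n = 7–18 flies.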

Drosophila [21] = experiment: Inhibition of eye degeneration in GMR-GAL4-(G4C2)29 Drosophila expressing (G4C2)29 in eyes C9orf72 ALS/FTD model assessed as reflective eyes at 100 uM, po incubated 7 day by stereomicroscopy; type: functional, organism-based; method in brief: as §8
Drosophila [22] = experiment: Inhibition of eye degeneration in GMR-GAL4-(G4C2)29 Drosophila expressing (G4C2)29 in eyes C9orf72 ALS/FTD model assessed as reduction in rough-eye phenotype at 100 uM, po incubated 7 day by stereomicroscopy; type: functional, organism-based; method in brief: as §8
[23] = Inhibition of locomotor deficit in OK371-GAL4-(G4C2)29 Drosophila expressing (G4C2)29 in motor neuron C9orf72 ALS/FTD model assessed as reduction in flies staying at the bottom of flask at 100 uM, po during larval stage by climbing assay relative to control (Rvb= 18.25%); type: functional; design: scale not given: the % may be the effect or the level left
Method in brief: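 Compound at 100 μM in solid food, DMSO vehicle, given from parental cross until F1 eclosion, then regular food. Climbing test on 7-day-old adults: percentage of flies remaining below 2 cm of the tube at 25 s. n = 8 experimental batches.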

N2a [24] = experiment: Neuroprotective activity in mouse Neuro2a cells transfected DNA (G4C2)29 C9orf 72 ALS/FTD cell model assessed as increase in cell viability at 1 ug/ml by DAPI staining based immunofluorescence analysis; type: functional; conditions: dose 1.0 µg/ml
Quadruplex DNA [25] = experiment: Binding affinity to 3'-FAM labeled C9orf72 (G4C2)2 G4 quadruplex RNA (unknown origin) assessed as decrease in fluorescence intensity by fluorescence intensity assay; type: nucleic-acid assay; method in brief: as §3

## N=C(N)c1ccc(-c2ccc(-c3ccc(-c4ccc(C(=N)N)cn4)o3)o2)nc1
Quadruplex DNA [1]
  Activity: Active
Quadruplex DNA [2]
  Activity: Active
Quadruplex DNA [3]
  Activity: Active
Quadruplex DNA [4]
  Activity: Active
[5]
  permeability: Impermeable

## COc1c2c(c(O)c3c(=O)c4cccc(O[C@@H]5OC(C(=O)O)=C[C@H](O)[C@H]5O)c4oc13)-c1c(cc(CC(C)=O)c(C(=O)O)c1O)CC2
Quadruplex DNA [6]
  Activity: Active
Quadruplex DNA [7]
  Activity: Active
Quadruplex DNA [8]
  pKd: 2.52
Quadruplex DNA [2]
  Activity: Active
Quadruplex DNA [9]
  Activity: Active
Quadruplex DNA [10]
  Activity: Active
Quadruplex DNA [11]
  Activity: Active
Quadruplex DNA [12]
  Activity: Active
Quadruplex DNA [13]
  Activity: Active
[5]
  permeability: Permeable
HEK-293T [14]
  Activity: Toxic
Erythrocyte [15]
  Activity: Dde
HT-22
  Activity: Dde

## CC12CC3CC(C)(C1)CC(N)(C3)C2 [MEMANTINE]
[5]
  permeability: Permeable

## CC(=O)Cc1cc2c(c(O)c1C(=O)O)-c1c(c(O)c3oc4c(O[C@@H]5O[C@H](C(=O)O)[C@@H](O)[C@H](O)[C@H]5O)cccc4c(=O)c3c1O)CC2
Quadruplex DNA [6]
  Activity: Active
Quadruplex DNA [7]
  Activity: Active
Quadruplex DNA [8]
  pKd: 2.55
Quadruplex DNA [2]
  Activity: Active
Quadruplex DNA [9]
  Activity: Active
Quadruplex DNA [10]
  Activity: Active
Quadruplex DNA [11]
  Activity: Active
Quadruplex DNA [12]
  Activity: Active
Quadruplex DNA [13]
  Activity: Active
[5]
  permeability: Permeable
HEK-293T [16]
  Activity: Non-Toxic
Erythrocyte [17]
  Activity: Non-Toxic
N2a [18]
  Activity: Active
N2a [19]
  Activity: Active
Drosophila [20]
  Activity: Active
Drosophila [21]
  Activity: Active
Drosophila [22]
  Activity: Active
[23]
  Activity: 10.625%
HT-22
  Activity: Dde
N2a [24]
  Activity: Active

## CC(=O)Cc1cc2c(c(O)c1C(=O)O)-c1c(c(O)c3oc4c(O[C@@H]5OC(C(=O)O)=C[C@H](O)[C@H]5O)cccc4c(=O)c3c1O)CC2
Quadruplex DNA [6]
  Activity: Active
Quadruplex DNA [7]
  Activity: Active
Quadruplex DNA [25]
  pKd: 2.52
Quadruplex DNA [1]
  Activity: Active
Quadruplex DNA [8]
  pKd: 2.66
Quadruplex DNA [2]
  Activity: Active
Quadruplex DNA [9]
  Activity: Active
Quadruplex DNA [10]
  Activity: Active
Quadruplex DNA [11]
  Activity: Active
Quadruplex DNA [12]
  Activity: Active
Quadruplex DNA [13]
  Activity: Active
[5]
  permeability: Permeable
HEK-293T [16]
  Activity: Non-Toxic
Erythrocyte [17]
  Activity: Non-Toxic
N2a [18]
  Activity: Active
Drosophila [20]
  Activity: Active
Drosophila [21]
  Activity: Active
Drosophila [22]
  Activity: Active
[23]
  Activity: 5.125%
HT-22
  Activity: Dde
N2a [24]
  Activity: Active
